Test results from PMC6469250 (Annals of Clinical and Translational Neurology, 2019).
Where two headings read alike, the source gives them in different places. One block for each molecule: values may come before it.

Key:
[1] = system: hLTP; conditions: cited from earlier work
[2] = Pharmacokinetics in mice: total plasma and brain concentrations by LC-MS; type: in vivo; conditions: male, C57BL/6J, mouse
[3] = Pharmacokinetics in rats: total plasma and brain concentrations by LC-MS; type: in vivo; conditions: oral gavage 50 mg/kg, rats (Fig. 6D)
[4] = target: KCa3.1 (Mus musculus, UniProt O89109); test: Whole-cell patch-clamp on AβO-activated cultured primary microglia; type: cell-based; conditions: AβO 100 nmol/L 24 h, senicapoc 1 μmol/L (Fig. 7A)
Chain of KCa3.1 (Mus musculus, UniProt O89109) (O89109 whole entry): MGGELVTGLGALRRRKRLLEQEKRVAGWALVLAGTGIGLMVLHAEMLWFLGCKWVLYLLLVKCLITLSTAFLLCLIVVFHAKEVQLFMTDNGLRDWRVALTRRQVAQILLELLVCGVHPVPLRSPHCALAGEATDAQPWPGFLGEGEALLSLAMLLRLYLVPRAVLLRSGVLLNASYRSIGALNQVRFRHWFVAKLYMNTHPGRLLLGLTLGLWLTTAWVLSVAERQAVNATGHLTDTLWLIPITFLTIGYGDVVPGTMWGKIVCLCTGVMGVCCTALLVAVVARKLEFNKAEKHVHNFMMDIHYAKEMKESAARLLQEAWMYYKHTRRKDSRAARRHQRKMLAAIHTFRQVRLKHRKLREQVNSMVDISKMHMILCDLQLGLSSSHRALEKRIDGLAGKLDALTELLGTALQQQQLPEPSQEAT
In short: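 Whole-cell patch-clamp was done on cultured primary microglia after 24 h AβO (100 nmol/L) with test compound or vehicle. An aspartate-based internal solution was used. KCa3.1 conductance was taken from the slope of the TRAM-34-sensitive KCa current between −80 and −75 mV.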

[5] = system: primary microglia; test: AβO-induced proinflammatory activation of cultured primary microglia; type: cell-based, mouse
In short: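 Primary microglia came from mixed glia cultures and were exposed to AβO (100 nmol/L) for 24 h with test compound or vehicle. For qPCR, RNA was kit-extracted and analysed by the 2‑ΔΔCt method with Actb as reference. For p38MAPK, cells were lysed in Triton/SDS buffer with protease and phosphatase inhibitors, then immunoblotted with anti-phospho-p38MAPK and anti-p38MAPK (1:1000).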

[6] = system: 5xFAD mice; test: hLTP in hippocampal slices from treated 5xFAD mice; type: in vivo; conditions: senicapoc diet for three months; to the level of Wt mice (Fig. 8F and G)
In short: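 5xFAD and Wt littermates aged six months were fed test compound-medicated (2400 ppm) or control diet for three months. Hippocampal slices then received high-frequency stimulation. The read-out was mean percent change in fEPSP slope from baseline, averaged 50–60 min after HFS, from 8–12 slices of 5–6 mice per group. Data are mean ± SE; two-way ANOVA with Bonferroni.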

[7] = system: 5xFAD mice; type: in vivo
In short: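 Six-month-old 5xFAD and Wt littermates got 2400 ppm test compound or control diet for three months (n = 9/group). Frozen 20 μm sections were stained overnight at 4°C with anti-Iba-1, CD68 or CD11b (1:200), Alexa secondaries (1:700) and FSB (400 nmol/L) for plaques. KCa3.1 was detected with APC064 or P4997 (1:3000); microglial co-localisation used three images per mouse. Imaging and analysis were blinded.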

[8] = system: 5xFAD mice; test: qPCR of acutely isolated microglia after three months of senicapoc diet; type: in vivo
In short: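 Six-month-old 5xFAD and Wt littermates were fed 2400 ppm test compound or control diet ad lib for three months (n = 9/group). Microglia were acutely isolated with anti-CD11b magnetic beads. RNA was extracted, reverse-transcribed and pre-amplified. Pro-inflammatory and M2-like transcripts (Arg1, CD206, […], IGF-1) were quantified by 2‑ΔΔCt against Actb. Groups were compared by two-way ANOVA with Bonferroni.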

[9] = system: 5xFAD mice; test: Memory tasks: novel object recognition and step-through passive avoidance; type: in vivo; conditions: 5xFAD mice at 9 months of age; no significant memory deficits in 5xFAD/control diet mice
[10] = humans; cited from earlier work
[11] = system: KCa3.1; conditions: read-out: IC50 for KCa3.1 inhibition; cited from earlier work
[12] = cited from earlier work
[13] = cited from earlier work; remark: listed apart in the source

SMILES: CN(C)c1ccc(O)c2c1C[C@H]1C[C@H]3[C@H](N(C)C)C(O)=C(C(N)=O)C(=O)[C@@]3(O)C(O)=C1C2=O [minocycline]
- hLTP disruption by Aβ [1]: prevent the hLTP disruption

- concentration at 1 h ([2]; brain, ip, 50 mg/kg): 43 ± 8 µM
- half-life ([2]; plasma): ~1 h
- oral availability [3]: roughly 60%
- AβO-induced microglial KCa3.1 currents [4]: block
SMILES: NC(=O)C(c1ccccc1)(c1ccc(F)cc1)c1ccc(F)cc1 [senicapoc]
- AβO-induced microglial proliferation ([5]; AβO 100 nmol/L 24 h, senicapoc 1 μmol/L if not otherwise indicated (Fig. 7B)): block
- AβO-induced production of NO ([5]; AβO 100 nmol/L 24 h, senicapoc 1 μmol/L if not otherwise indicated (Fig. 7E)): block
- AβO-induced expression of microglial activation mediators IL-1β, IL-6 and iNOS ([5]; AβO 100 nmol/L 24 h, senicapoc 1 μmol/L, qPCR (Fig. 7C)): block
- AβO-induced activation of p38MAPK ([5]; AβO 100 nmol/L, senicapoc 1 μmol/L, Western blotting (Fig. 7D)): block
- reduced induction of hLTP in 5xFAD mice [6]: rectified
- number of microglia expressing KCa3.1 ([7]; medicated diet for three months (Fig. 8B)): significantly reduced
- reduction of CD11b immunoreactivity ([7]; medicated diet for three months, P < 0.001 (Fig. 8A)): 45%
- expressions of proinflammatory modulators IL-1β, TNF-α, IL-6, and iNOS (qPCR) ([8]; medicated diet for three months (Fig. 8C)): significantly reduced
- markers typical of an M2-like phenotype (qPCR) ([8]; medicated diet for three months (Fig. S5)): no changes
- cognitive benefit [9]: could not be demonstrated
- half-life [10]: ~ 7 day
- IC50 [11]: 11 nM
- protein binding [12]: 95%
- hemolysis and hemoglobin levels ([13]; Phase-2 clinical trial): reduced hemolysis and increased hemoglobin levels
- primary clinical end-point: reduction in the rate of vaso-occlusive pain crisis ([13]; Phase-3): failed to achieve its primary clinical end‐point
- safety and tolerability in humans ([13]; Phase-3 clinical trial for sickle cell anemia): safe and well‐tolerated
